Seven molecules from ChEMBL document CHEMBL1811821, “Cystic fibrosis: a new target for 4-Imidazo[2,1-b]thiazole-1,4-dihydropyridines” (J Med Chem, 2011) can be followed below.

Test [1] is described as follows: Negative ionotropic activity in potassium depolarized guinea pig longitudinal smooth muscle assessed as inhibition of calcium-induced contraction. The test is classed as functional, Cavia porcellus.
A short description of test [2]: Bronchodilatory activity in guinea pig trachea assessed as inhibition of carbachol-induced contraction at 10^-7 M. The test is classed as functional. Particulars: Cavia porcellus.
Test [3] in a line: Bronchodilatory activity in guinea pig trachea assessed as inhibition of carbachol-induced contraction. The test is classed as functional, tissue-based, Cavia porcellus.
The subject of test [4] is Cystic fibrosis transmembrane conductance regulator (Homo sapiens), P13569 [F508del]. The test can be described thus: Activity at CFTR F508 deletion mutant expressed in forskolin-stimulated FRT cells assessed as maximal increase in iodine influx measured as YFP quenching rate after 24 hrs by fluorescence assay. The test is classed as cell-based. The essentials: (§1)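 ΔF508-CFTR and halide-sensitive YFP coexpressed in FRT cells, held at 27 °C for 24 h for rescue, then stimulated 30–40 min with 20 μM forskolin with or without compound at 0.2, 2 and 20 μM. Fluorescence read before and after I– addition (100 mM final). Normalized decay fitted exponentially for maximal quenching rate; dose–response fitted with Hill equation for potency and maximal effect. Three independent determinations.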

Test [5] in a line: Binding affinity to CFTR F508 deletion mutant expressed in forskolin-stimulated FRT cells assessed as increase in iodine influx measured as YFP quenching rate after 24 hrs by fluorescence assay. The test is classed as cell-based. The essentials:
as §1

The subject of test [6] is Cystic fibrosis transmembrane conductance regulator (Homo sapiens), P13569 [F508del]. In words: Activity at CFTR F508 deletion mutant expressed in forskolin-stimulated FRT cells assessed as maximal increase in iodine influx measured as YFP quenching rate at 0.2 uM after 24 hrs by fluorescence assay. The test is classed as cell-based. Summed up:
as §1

The species named for test [7] is Cavia porcellus. The test can be described thus: Negative ionotropic activity in potassium depolarized guinea pig longitudinal smooth muscle assessed as inhibition of calcium-induced contraction at 10^-6 M. The test is classed as functional.
Test [8] is described as follows: Bronchodilatory activity in guinea pig trachea assessed as inhibition of carbachol-induced contraction at 10^-4 M. The test is classed as functional. Particulars: Cavia porcellus.
Test [9] is described as follows: Negative chronotropic activity against potassium-induced contraction in guinea pig right atrium assessed as decrease atrial rate at 10^-6 M relative to control. The test is classed as functional. The note with it: Cavia porcellus, Cardiac atrium. The essentials: (§2)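 Spontaneously beating isolated guinea pig right atrium, pretreatment rate 165–190 beats/min. Drugs added cumulatively. Decrease in atrial rate expressed as percent change from control, n = 7–8. […] Control versus treated tested at each concentration by Student's t-test, P < 0.05. Mean ± SEM.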

Test [10] in a line: Negative ionotropic activity against potassium-induced contraction in guinea pig left atrium assessed as […] at 10^-4 M relative to control. The test is classed as functional. The note with it: Cavia porcellus, Cardiac atrium. The essentials:
(§3)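 Isolated guinea pig left atrium paced at 1 Hz. Drugs added cumulatively. Negative inotropic effect expressed as percent change from control, n = 5–6. […] Student's t-test against control at each concentration, P < 0.05. Mean ± SEM.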

For test [11], the system named is Aorta. The test can be described thus: Vasorelaxant activity in potassium depolarized guinea pig aortic strip assessed as inhibition of calcium-induced contraction at 10^-4 M. The test is classed as functional. Particulars: Cavia porcellus. The essentials:
(§4)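 Guinea pig aortic strips depolarized with 80 mM K+, with cumulative drug addition. Relaxation given as mean ± SEM. […] Student's t-test against control, P < 0.05.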

Test [12] is filed under the species Cavia porcellus. The test can be described thus: Negative ionotropic activity in potassium depolarized guinea pig longitudinal smooth muscle assessed as inhibition of calcium-induced contraction at 10^-7 M. The test is classed as functional.
A short description of test [13]: Negative ionotropic activity against potassium-induced contraction in guinea pig left atrium assessed as decrease in developed tension. Particulars: Cavia porcellus, Cardiac atrium.
The nature of test [14]: Bronchodilatory activity in guinea pig trachea assessed as inhibition of carbachol-induced contraction at 10^-5 M. Particulars: Cavia porcellus. The test is classed as functional.
A short description of test [15]: Negative chronotropic activity against potassium-induced contraction in guinea pig right atrium assessed as decrease atrial rate at 10^-7 M relative to control. The test is classed as functional. The note with it: Cavia porcellus, Cardiac atrium. The essentials:
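Isolated spontaneously beating guinea pig right atrium with pretreatment heart rate of 165–190 beats/min. Compound was added cumulatively. Atrial rate decrease at the stated concentration is given as percent change from control, mean ± SEM, n = 7–8. Control versus treated values at each concentration were compared by Student's t-test at P < 0.05.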

Test [16] is described as follows: Negative ionotropic activity against potassium-induced contraction in guinea pig left atrium assessed as […] at 10^-5 M relative to control. The test is classed as functional. Particulars: Cavia porcellus, Cardiac atrium. The essentials: as §3
Test [17] has as its system Aorta. In words: Vasorelaxant activity in potassium depolarized guinea pig aortic strip assessed as inhibition of calcium-induced contraction at 5 X 10^-7 M. The test is classed as functional. Particulars: Cavia porcellus. Summed up: as §4
Test [18] in a line: Ratio EC50 for nifedipine to compound for negative […] activity against potassium-induced contraction in left atrium of guinea pig. The test is classed as functional, Cavia porcellus, Cardiac atrium.
The species entered for test [19] is Cavia porcellus. The test can be described thus: Negative ionotropic activity in potassium depolarized guinea pig longitudinal smooth muscle assessed as inhibition of calcium-induced contraction at 10^-8 M. The test is classed as functional.
For test [20], the species on record is Cavia porcellus. In words: Negative ionotropic activity in potassium depolarized guinea pig longitudinal smooth muscle assessed as inhibition of calcium-induced contraction at 10^-5 M. The test is classed as functional.
Test [21] in a line: Negative chronotropic activity against potassium-induced contraction in guinea pig right atrium assessed as decrease atrial rate at 5 X 10^-6 M relative to control. The test is classed as functional. Particulars: Cavia porcellus, Cardiac atrium. The essentials: as §2
The nature of test [22]: Negative ionotropic activity against potassium-induced contraction in guinea pig left atrium assessed as […] at 10^-6 M relative to control. The test is classed as functional. The note with it: Cavia porcellus, Cardiac atrium. Summed up: as §3
The subject of test [23] is Aorta. The test can be described thus: Vasorelaxant activity in potassium depolarized guinea pig aortic strip assessed as inhibition of calcium-induced contraction at 10^-5 M. The test is classed as functional. The note with it: Cavia porcellus. Summed up:
as §4

The nature of test [24]: Negative chronotropic activity against potassium-induced contraction in guinea pig right atrium assessed as decrease atrial rate at 10^-5 M relative to control. The test is classed as functional. The note with it: Cavia porcellus, Cardiac atrium. The essentials:
as §2

A short description of test [25]: Negative chronotropic activity against potassium-induced contraction in guinea pig right atrium assessed as decrease atrial rate. The test is classed as functional, tissue-based. The note with it: Cavia porcellus, Cardiac atrium. The essentials: as §2
Test [26] can be described thus: Negative ionotropic activity against potassium-induced contraction in guinea pig left atrium assessed as […] at 5 X 10^-5 M relative to control. The test is classed as functional. Particulars: Cavia porcellus, Cardiac atrium. The essentials:
as §3

Test [27] is described as follows: Ratio EC50 for negative chronotropic activity against potassium-induced contraction in guinea pig right atrium to EC50 for negative […] activity against potassium-induced contraction in guinea pig left atrium. The test is classed as functional, Cavia porcellus, Cardiac atrium.
For test [28], the system named is Aorta. In words: Vasorelaxant activity in potassium depolarized guinea pig aortic strip assessed as inhibition of calcium-induced contraction at 10^-6 M. The test is classed as functional. The note with it: Cavia porcellus. The essentials: as §4
The test system of test [29] is Aorta. The test can be described thus: Vasorelaxant activity in potassium depolarized guinea pig aortic strip assessed as inhibition of calcium-induced contraction. The test is classed as functional, tissue-based. The note with it: Cavia porcellus. The essentials: as §4
The species entered for test [30] is Cavia porcellus. The test can be described thus: […] activity in potassium depolarized guinea pig longitudinal smooth muscle assessed as inhibition of calcium-induced contraction at 5 X 10^-9 M. The test is classed as functional.
The species named for test [31] is Cavia porcellus. The test can be described thus: Negative ionotropic activity in potassium depolarized guinea pig longitudinal smooth muscle assessed as inhibition of calcium-induced contraction at 3 X 10^-7 M. The test is classed as functional.

Calls of active or inactive are those of the source. The calls are words filed in the database; no cut-off is given here.

Sequence of Cystic fibrosis transmembrane conductance regulator (Homo sapiens), P13569 [F508del] (P13569 as listed by the source): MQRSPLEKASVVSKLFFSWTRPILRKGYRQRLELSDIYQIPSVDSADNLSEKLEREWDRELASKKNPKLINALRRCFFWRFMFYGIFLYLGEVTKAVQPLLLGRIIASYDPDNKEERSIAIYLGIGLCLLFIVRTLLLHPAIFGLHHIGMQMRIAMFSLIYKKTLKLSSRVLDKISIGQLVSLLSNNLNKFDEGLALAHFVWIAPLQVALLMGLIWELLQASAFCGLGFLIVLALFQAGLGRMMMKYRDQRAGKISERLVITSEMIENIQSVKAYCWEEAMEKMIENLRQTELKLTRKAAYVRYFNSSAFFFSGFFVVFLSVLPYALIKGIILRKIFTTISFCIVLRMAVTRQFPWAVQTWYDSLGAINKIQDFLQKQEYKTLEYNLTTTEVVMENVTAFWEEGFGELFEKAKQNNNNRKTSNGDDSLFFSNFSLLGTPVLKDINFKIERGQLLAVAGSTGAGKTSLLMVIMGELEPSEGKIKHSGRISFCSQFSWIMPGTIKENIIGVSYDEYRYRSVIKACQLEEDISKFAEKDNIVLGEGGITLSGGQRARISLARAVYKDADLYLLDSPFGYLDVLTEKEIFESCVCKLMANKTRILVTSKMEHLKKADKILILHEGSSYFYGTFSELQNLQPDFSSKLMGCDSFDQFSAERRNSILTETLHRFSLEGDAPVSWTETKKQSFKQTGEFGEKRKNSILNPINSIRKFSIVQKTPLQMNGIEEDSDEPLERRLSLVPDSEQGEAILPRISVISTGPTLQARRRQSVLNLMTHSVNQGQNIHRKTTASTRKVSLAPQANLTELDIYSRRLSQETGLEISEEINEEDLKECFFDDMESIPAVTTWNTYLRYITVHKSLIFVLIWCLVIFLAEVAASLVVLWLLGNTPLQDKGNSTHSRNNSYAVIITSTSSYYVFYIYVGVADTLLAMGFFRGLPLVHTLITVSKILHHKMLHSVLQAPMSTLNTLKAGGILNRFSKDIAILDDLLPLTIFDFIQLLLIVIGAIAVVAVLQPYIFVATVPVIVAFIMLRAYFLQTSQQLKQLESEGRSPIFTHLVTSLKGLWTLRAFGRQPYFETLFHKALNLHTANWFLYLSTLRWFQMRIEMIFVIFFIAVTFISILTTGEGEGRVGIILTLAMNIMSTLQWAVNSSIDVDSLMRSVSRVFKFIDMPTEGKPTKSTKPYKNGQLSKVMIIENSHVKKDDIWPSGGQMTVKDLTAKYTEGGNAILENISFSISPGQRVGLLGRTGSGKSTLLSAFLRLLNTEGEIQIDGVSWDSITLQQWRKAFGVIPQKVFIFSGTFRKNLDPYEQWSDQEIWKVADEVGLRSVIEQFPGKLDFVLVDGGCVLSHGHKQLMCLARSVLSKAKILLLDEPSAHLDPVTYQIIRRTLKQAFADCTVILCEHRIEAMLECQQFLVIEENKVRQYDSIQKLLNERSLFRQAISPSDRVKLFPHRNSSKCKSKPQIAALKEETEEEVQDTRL

The term IC50 denotes the concentration that inhibits the measured activity by half. Broadly, the inhibition is the percentage by which the read-out fell short of the control. As a reminder, the Kd is the free concentration of one partner at which half of the binding sites on the other are occupied at equilibrium, for simple one-to-one binding. For the molecule `COC(=O)C1=C(C)NC(C)=C(C(=O)OC)C1c1c(C(F)(F)F)nc2sc(C)cn12`, the half-inhibitory concentration (IC50) in test [1] turned out to be 95 nM; in [3], 31 nM. In test [2], the inhibition at 0.1 µM came out at 64%. The Emax in [4] amounted to 60 ms-1. Besides, the Kd in test [5] is 12 µM. The result in test [6] was inactive. Besides, the inhibition in test [7] amounted to 92%.

By EC50 is commonly meant the concentration at which the effect is half-maximal. With `CCOC(=O)C1=C(C)NC(C)=C(C(=O)OCC)C1c1c(C(F)(F)F)nc2sccn12`, the IC50 in [1] worked out at 14 nM; in [3] it was 1110 nM. For the same molecule, the figures for the inhibition at 100 µM in [8], in test [10] and in test [11] were 77%, 93% and 48%, respectively. Also, the Emax in [4] was determined as 60 ms-1. Besides, the Kd in test [5] stood at 19.4 µM. For the same molecule, the outcome in [6] was inactive. In test [9], the inhibition at 1 µM was 40%. Also, the inhibition in test [12] stood at 90%. Further, the EC50 in [13] is 1070 nM.

Take `COC(=O)C1=C(C)NC(C)=C(C(=O)OC)C1c1c(-c2ccc(C(F)(F)F)cc2)nc2sccn12`: the IC50 in test [1] amounted to 4.6 nM; in test [3] it was 61 nM. The inhibition at 10 µM is 67% in test [14] and 96% in test [16]. Further, in test [4], the Emax amounted to 64 ms-1. In addition, the Kd in test [5] was determined as 3.2 µM. In addition, the result in test [6] was inactive. The inhibition at 0.1 µM in test [15] was found to be 33%. In test [17], the inhibition at 0.5 µM is 36%. Further, the “Ratio EC50” value in test [18] was 2.6. In addition, the inhibition in test [19] was 69%. For the same molecule, the EC50 in test [13] came to 120 nM.

Regarding `CCOC(=O)C1=C(C)NC(C)=C(C(=O)OCC)C1c1cccc(Oc2ccccc2)c1`, in [20], the inhibition came to 83%. The IC50 in test [1] worked out at 230 nM. Also, the inhibition at 10 µM came out at 30% in [14] and 17% in test [23]. Also, the Emax in [4] is 62 ms-1. Further, the dissociation constant (Kd) in test [5] worked out at 0.37 µM. In addition, in [21], the inhibition at 5 µM worked out at 38%. Besides, in [22], the inhibition at 1 µM was 80%. Also, the concentration giving a half-maximal response (EC50) in test [13] worked out at 29 nM.

`C=CCOC(=O)C1=C(C)NC(C)=C(C(=O)OCC=C)C1c1c(-c2ccc(C(F)(F)F)cc2)nc2sc(C)c(C)n12`: the half-maximal inhibitory concentration (IC50) in [1] was 460 nM. Further, the Emax in test [4] came to 42 ms-1. Moreover, in test [5], the Kd was 0.32 µM. In test [6], the outcome was inactive. Also, the inhibition at 10 µM in [24] stood at 52%. Further, the EC50 in [25] turned out to be 8.96 µM; in [13] it was 270 nM. For the same molecule, the inhibition at 50 µM in test [26] was found to be 93%. The inhibition at 100 µM in test [11] turned out to be 32%. The “Ratio EC50” value in test [27] came to 33. In addition, in test [7], the inhibition was determined as 72%.

For `COC(=O)C1=C(C)NC(C)=C(C(=O)OC)C1c1ccccc1[N+](=O)[O-]` [NIFEDIPINE], the inhibition at 10 µM in [14] came to 62%; in [16], 97%. In addition, the IC50 stood at 96 nM in test [3] and 9 nM in test [29]. The Emax in test [4] was determined as 58 ms-1. Besides, the Kd in [5] worked out at 2.9 µM. Besides, in test [15], the inhibition at 0.1 µM stood at 85%. Also, the values for the EC50 in [25] and in test [13] were 0.039 µM and 260 nM, respectively. Besides, in test [28], the inhibition at 1 µM was found to be 82%. Moreover, in [30], the inhibition is 70%.

In the case of `COC(=O)C1=C(C)NC(C)=C(C(=O)OC)C1c1c(C(F)(F)F)nc2sccn12`, in [1], the IC50 came to 210 nM. Further, in test [4], the Emax stood at 60 ms-1. In addition, in [5], the dissociation constant (Kd) came to 28.3 µM. Further, in test [6], the result was inactive. Also, in test [31], the inhibition stood at 70%.
